From ChEMBL document CHEMBL1141663, “Synthesis and antibacterial activity of bis-[2-hydroxy-3-(1,7,8,9,10-pentamethyl-3,5-dioxo-4-aza-tricyclo[5.2.1.0(2,6)]dec-8-en-4-yloxy)-propyl]-dimethyl-ammonium chloride” (2008)
Calls of active or inactive are those of the source.

How the values were obtained:
Staphylococcus aureus [1] = assay: Antibacterial activity against methicillin-susceptible Staphylococcus aureus 72/05 isolates after 18 hrs; type: functional
How it was run: (§1)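 Agar-dilution MIC on Mueller–Hinton II agar per CLSI guidelines. Aqueous test solutions were added to liquid agar to give two dilution series across 6.25–400 µg/mL. Solidified plates were spot-inoculated with 2 µL aliquots to a final inoculum of 10^4 […]. […] Strains were standard S. aureus strains or hospital patient isolates typed MSSA/MRSA.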

Staphylococcus aureus [2] = assay: Antibacterial activity against methicillin-susceptible Staphylococcus aureus 98/06 isolates after 18 hrs; type: functional; how it was run: as §1
Staphylococcus aureus [3] = assay: Antibacterial activity against methicillin-susceptible Staphylococcus aureus 101/06 isolates after 18 hrs; type: functional; how it was run: as §1
Staphylococcus aureus [4] = assay: Antibacterial activity against methicillin-susceptible Staphylococcus aureus 102/06 isolates after 18 hrs; type: functional; how it was run: as §1
Staphylococcus aureus [5] = assay: Antibacterial activity against methicillin-susceptible Staphylococcus aureus 112/06 isolates after 18 hrs; type: functional; how it was run: as §1
Staphylococcus aureus [6] = assay: Antibacterial activity against methicillin-resistant Staphylococcus aureus 1/04 isolates after 18 hrs; type: functional; how it was run: as §1
Staphylococcus aureus [7] = assay: Antibacterial activity against methicillin-resistant Staphylococcus aureus 5/04 isolates after 18 hrs; type: functional; how it was run: as §1
Staphylococcus aureus [8] = assay: Antibacterial activity against methicillin-resistant Staphylococcus aureus 19/04 isolates after 18 hrs; type: functional; how it was run: as §1
Staphylococcus aureus [9] = assay: Antibacterial activity against methicillin-resistant Staphylococcus aureus 29/04 isolates after 18 hrs; type: functional; how it was run: as §1
Staphylococcus aureus [10] = assay: Antibacterial activity against methicillin-resistant Staphylococcus aureus 46/05 isolates after 18 hrs; type: functional; how it was run: as §1
Staphylococcus aureus [11] = assay: Antibacterial activity against methicillin-resistant Staphylococcus aureus 47/05 isolates after 18 hrs; type: functional; how it was run: as §1
Staphylococcus aureus [12] = assay: Antibacterial activity against methicillin-resistant Staphylococcus aureus 48/05 isolates after 18 hrs; type: functional; how it was run: as §1
Staphylococcus aureus [13] = assay: Antibacterial activity against methicillin-resistant Staphylococcus aureus 53/05 isolates after 18 hrs; type: functional; how it was run: as §1
Staphylococcus aureus [14] = assay: Antibacterial activity against methicillin-resistant Staphylococcus aureus 54/05 isolates after 18 hrs; type: functional; how it was run: as §1
Staphylococcus aureus [15] = assay: Antibacterial activity against methicillin-resistant Staphylococcus aureus 55/05 isolates after 18 hrs; type: functional; how it was run: as §1
Staphylococcus aureus [16] = assay: Antibacterial activity against methicillin-resistant Staphylococcus aureus 56/05 isolates after 18 hrs; type: functional; how it was run: as §1
Staphylococcus aureus [17] = assay: Antibacterial activity against methicillin-resistant Staphylococcus aureus 79/05 isolates after 18 hrs; type: functional; how it was run: as §1
Staphylococcus aureus [18] = assay: Antibacterial activity against methicillin-resistant Staphylococcus aureus 80/05 isolates after 18 hrs; type: functional; how it was run: as §1
Staphylococcus aureus [19] = assay: Antibacterial activity against methicillin-resistant Staphylococcus aureus 83/05 isolates after 18 hrs; type: functional; how it was run: as §1
Staphylococcus aureus [20] = assay: Antibacterial activity against methicillin-resistant Staphylococcus aureus 84/05 isolates after 18 hrs; type: functional; how it was run: as §1
Staphylococcus aureus [21] = assay: Antibacterial activity against methicillin-resistant Staphylococcus aureus 85/06 isolates after 18 hrs; type: functional; how it was run: as §1
Staphylococcus aureus [22] = assay: Antibacterial activity against methicillin-resistant Staphylococcus aureus 90/06 isolates after 18 hrs; type: functional; how it was run: as §1
Staphylococcus aureus [23] = assay: Antibacterial activity against Staphylococcus aureus ATCC 29213 at 400 ug/disk […] by disc-diffusion method; type: functional; conditions: read-out: IZ
Staphylococcus aureus [24] = assay: Antibacterial activity against Staphylococcus aureus ATCC 6538P at 400 ug/disk after 24 to 48 hrs by disc-diffusion method; type: functional; conditions: read-out: IZ
Bacillus subtilis = assay: Antibacterial activity against Bacillus subtilis ATCC 6633 at 400 ug/disk […] by disc-diffusion method; type: functional; conditions: read-out: IZ
Enterococcus hirae = assay: Antibacterial activity against Enterococcus hirae ATCC 10541 at 400 ug/disk after 24 to 48 hrs by disc-diffusion method; type: functional; conditions: read-out: IZ
Pseudomonas aeruginosa [25] = assay: Antibacterial activity against Pseudomonas aeruginosa NCTC 6749 at 400 ug/disk […] by disc-diffusion method; type: functional, organism-based
Pseudomonas aeruginosa [26] = assay: Antibacterial activity against Pseudomonas aeruginosa ATCC 15442 at 400 ug/disk […] by disc-diffusion method; type: functional, organism-based
[27] = test system: Bordetella bronchiseptica; assay: Antibacterial activity against Bordetella bronchiseptica ATCC 4617 at 400 ug/disk […] by disc-diffusion method; type: functional; conditions: read-out: IZ
Candida albicans = assay: Antimicrobial activity against Candida albicans ATCC 10231 at 400 ug/disk after 24 to 48 hrs by disc-diffusion method; type: functional; conditions: read-out: IZ
How it was run: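 Antifungal disc diffusion on YNB agar under CLSI guidelines. Sterile 10 mm filter-paper discs were loaded from aqueous solution with 100 or 400 µg of compound per disc. Plates were read after 24–48 h incubation at 30 °C.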

Staphylococcus aureus [28] = assay: Antibacterial activity against methicillin-resistant Staphylococcus aureus 91/06 isolates after 18 hrs; type: functional; how it was run: as §1
Staphylococcus aureus [29] = assay: Antibacterial activity against methicillin-resistant Staphylococcus aureus 92/06 isolates after 18 hrs; type: functional; how it was run: as §1
Staphylococcus aureus [30] = assay: Antibacterial activity against methicillin-resistant Staphylococcus aureus 93/06 isolates after 18 hrs; type: functional; how it was run: as §1

CC1=C(C)C2(C)C3C(=O)N(OCC(O)C[N+](C)(C)CC(O)CON4C(=O)C5C(C4=O)C4(C)C(C)=C(C)C5(C)C4C)C(=O)C3C1(C)C2C.[Cl-] (stereo not drawn)
23 mm: zone of inhibition at 400 µg/disc (Staphylococcus aureus [24])
18 mm: zone of inhibition at 400 µg/disc (Enterococcus hirae)
21 mm: zone of inhibition at 400 µg/disc [27]
24 mm: zone of inhibition at 400 µg/disc (Staphylococcus aureus [23])
25 µg/mL: MIC (Staphylococcus aureus [30])
14 mm: zone of inhibition at 400 µg/disc (Candida albicans)
200 µg/mL: MIC (Staphylococcus aureus [7]) | MIC (Staphylococcus aureus [8]) | MIC (Staphylococcus aureus [9]) | MIC (Staphylococcus aureus [17])
30 mm: zone of inhibition at 400 µg/disc (Bacillus subtilis)
100 µg/mL: MIC (Staphylococcus aureus [2]) | MIC (Staphylococcus aureus [12]) | MIC (Staphylococcus aureus [15]) | MIC (Staphylococcus aureus [21]) | MIC (Staphylococcus aureus [22]) | MIC (Staphylococcus aureus [28]) | MIC (Staphylococcus aureus [29])
inactive: Activity (Pseudomonas aeruginosa [25]) | Activity (Pseudomonas aeruginosa [26])
50 µg/mL: MIC (Staphylococcus aureus [1]) | MIC (Staphylococcus aureus [3]) | MIC (Staphylococcus aureus [4]) | MIC (Staphylococcus aureus [5]) | MIC (Staphylococcus aureus [6]) | MIC (Staphylococcus aureus [10]) | MIC (Staphylococcus aureus [11]) | MIC (Staphylococcus aureus [13]) | MIC (Staphylococcus aureus [14]) | MIC (Staphylococcus aureus [16]) | MIC (Staphylococcus aureus [18]) | MIC (Staphylococcus aureus [19]) | MIC (Staphylococcus aureus [20])
